These results are taken from ChEMBL document CHEMBL1133075, “Synthesis and characterization of a novel class of protein tyrosine phosphatase inhibitors” (Bioorg Med Chem Lett, 2000).

In one experiment the target is Dual specificity protein phosphatase 3 (Homo sapiens, UniProt P51452). Kind of experiment: Compound was evaluated for the inhibition constant against dual specificity phosphatase VHR. The gist of the method: (§1)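 pNPP hydrolysis in pH 7.0 buffer of 50 mM 3,3-dimethylglutarate, 1 mM EDTA, ionic strength 0.15 M with NaCl. Reaction started with enzyme and stopped after 2–3 min with 1 N NaOH. Nonenzymatic substrate hydrolysis subtracted via an enzyme-free control. Initial rates taken at eight pNPP levels (0.2–5 Km) at each of three fixed inhibitor concentrations to obtain the inhibition constant.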
Chain of Dual specificity protein phosphatase 3 (P51452 whole entry): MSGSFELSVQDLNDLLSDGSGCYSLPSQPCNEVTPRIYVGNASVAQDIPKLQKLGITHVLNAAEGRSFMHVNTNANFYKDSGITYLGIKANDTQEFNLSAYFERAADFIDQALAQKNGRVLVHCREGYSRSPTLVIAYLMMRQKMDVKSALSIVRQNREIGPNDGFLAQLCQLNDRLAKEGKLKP
In the case of `O=P(O)(O)COc1cccc2c1ccc1ccccc12`, affinity was put at a Ki of 0.57 mM.
Regarding `O=P(O)(O)COc1ccccc1` [PHENOXYMETHYLPHOSPHONATE], the Ki (in general, the dissociation constant of the complex between target and ligand, obtained from inhibition or displacement) is 26 mM.
In the case of `O=P(O)(O)COc1ccc2ccccc2c1`, affinity was put at a Ki of 5.7 mM.
In turn, `O=P(O)(O)COc1cccc2ccccc12` registered a Ki of 4.8 mM.
Turning to `O=P(O)(O)COc1ccc(Cc2ccc(O)cc2)cc1`, the Ki is 1.3 mM.
On the same count and under the same terms, the value for `O=C(O)Cc1ccc(OCP(=O)(O)O)cc1` was 2.6 mM.

For a further experiment, the target named is T1, Tyrosine-protein phosphatase non-receptor type 1 (Homo sapiens, UniProt P18031).
T1 sequence (P18031 whole entry): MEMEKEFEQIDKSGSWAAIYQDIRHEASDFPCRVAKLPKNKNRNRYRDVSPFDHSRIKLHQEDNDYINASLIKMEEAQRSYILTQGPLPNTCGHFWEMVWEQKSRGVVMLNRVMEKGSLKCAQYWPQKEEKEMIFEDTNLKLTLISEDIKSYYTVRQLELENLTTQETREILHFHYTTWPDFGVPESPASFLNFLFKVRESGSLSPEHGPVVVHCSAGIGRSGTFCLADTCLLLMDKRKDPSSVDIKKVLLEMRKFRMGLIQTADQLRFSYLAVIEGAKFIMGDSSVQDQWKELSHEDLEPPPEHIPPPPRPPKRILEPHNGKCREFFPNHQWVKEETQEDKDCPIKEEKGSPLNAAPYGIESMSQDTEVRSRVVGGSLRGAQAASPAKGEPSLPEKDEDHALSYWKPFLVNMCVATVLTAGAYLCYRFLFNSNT
Kind of experiment: Compound was evaluated for the inhibition constant against Protein-tyrosine phosphatase (PTP1B ). A digest of the protocol:
as §1
The compound `O=P(O)(O)COc1cccc2c1ccc1ccccc12` registered a Ki of 0.41 mM.
`O=P(O)(O)COc1ccccc1` [PHENOXYMETHYLPHOSPHONATE] came in with a Ki of 3.3 mM.
`O=P(O)(O)COc1ccc2ccccc2c1`: the Ki is 1.3 mM.
As to `O=P(O)(O)COc1cccc2ccccc12`, the Ki was 1.3 mM.
The compound `O=P(O)(O)COc1ccc(Cc2ccc(O)cc2)cc1` returned a Ki of 0.047 mM.
In the case of `O=C(O)Cc1ccc(OCP(=O)(O)O)cc1`, the affinity, expressed as Ki, was 1.1 mM.
